Data from ChEMBL document CHEMBL1141140, “Antifungal agents. 11. N-substituted derivatives of 1-[(aryl)(4-aryl-1H-pyrrol-3-yl)methyl]-1H-imidazole: synthesis, anti-Candida activity, and QSAR studies” (2005).
Values after ≈ are worked out from the molar mass of the structure shown.

Legend:
Candida albicans [1] = assay: Ratio of the in vitro minimal inhibitory to that of bifonazole against Candida albicans (MIC(compound)/MIC(bifonazole)); assay type: functional
Method in brief: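 Broth microdilution per NCCLS M27-A2 against 12 Candida albicans strains (AIDS oropharyngeal, HIV vulvovaginitis isolates, ATCC 24433 and 20891, lab strains 3153 and CA2). Inoculum ~10^4 cells/mL in RPMI 1640, pH 7.0; DMSO stocks 6.4 mg/mL, twofold dilutions 0.016–64 μg/mL; read at 24 h, 28 °C, no visible growth. Mean MIC over strains converted to μmol/mL, divided by bifonazole MIC.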

Candida albicans [2] = assay: In vitro minimal inhibitory concentration against Candida albicans with percentage of resistant strains %R = 36 (MIC > 64 ug/mL) at a range of 0.5-2 ug/mL; assay type: functional
Candida albicans [3] = assay: In vitro concentration causing 90% inhibition of Candida albicans with percentage of resistant strains %R = 36 (MIC > 64 ug/mL) at a range of 0.5-2 ug/mL; assay type: functional
Candida albicans [4] = assay: In vitro concentration causing 50% inhibition of Candida albicans with percentage of resistant strains %R = 36 (MIC > 64 ug/mL) at a range of 0.5-2 ug/mL; assay type: functional
Candida albicans [5] = assay: In vitro concentration causing 90% inhibition of Candida albicans with percentage of resistant strains %R = 50 (MIC > 64 ug/mL) at a range of 0.5-2 ug/mL; assay type: functional
Candida albicans [6] = assay: In vitro concentration causing 50% inhibition of Candida albicans with percentage of resistant strains %R = 50 (MIC > 64 ug/mL) at a range of 0.5-2 ug/mL; assay type: functional
Candida albicans [7] = assay: In vitro minimal inhibitory concentration against Candida albicans with percentage of resistant strains %R = 50 (MIC > 64 ug/mL) at a range of 0.5-2 ug/mL; assay type: functional
Candida albicans [8] = assay: In vitro minimal inhibitory concentration against Candida albicans with percentage of resistant strains %R = 33.33 (MIC > 64 ug/mL) at a range of 1-4 ug/mL; assay type: functional
Candida albicans [9] = assay: In vitro concentration causing 90% inhibition of Candida albicans with percentage of resistant strains %R = 33.33 (MIC > 64 ug/mL) at a range of 1-4 ug/mL; assay type: functional
Candida albicans [10] = assay: In vitro concentration causing 50% inhibition of Candida albicans with percentage of resistant strains %R = 33.33 (MIC > 64 ug/mL) at a range of 1-4 ug/mL; assay type: functional
Candida albicans [11] = assay: In vitro minimal inhibitory concentration against Candida albicans with percentage of resistant strains %R = 0 (MIC > 64 ug/mL) at a range of 0.062-2 ug/mL; assay type: functional
Candida albicans [12] = assay: In vitro concentration causing 50% inhibition of Candida albicans with percentage of resistant strains %R = 0 (MIC > 64 ug/mL) at a range of 0.062-2 ug/mL; assay type: functional
Candida albicans [13] = assay: In vitro concentration causing 90% inhibition of Candida albicans with percentage of resistant strains %R = 0 (MIC > 64 ug/mL) at a range of 0.062-2 ug/mL; assay type: functional
Candida albicans [14] = assay: In vitro concentration causing 50% inhibition of Candida albicans with percentage of resistant strains %R = 16 (MIC > 64 ug/mL) at a range of 2-32 ug/mL; assay type: functional
Candida albicans [15] = assay: In vitro minimal inhibitory concentration against Candida albicans with percentage of resistant strains %R = 16 (MIC > 64 ug/mL) at a range of 2-32 ug/mL; assay type: functional
Candida albicans [16] = assay: In vitro concentration causing 90% inhibition of Candida albicans with percentage of resistant strains %R = 16 (MIC > 64 ug/mL) at a range of 2-32 ug/mL; assay type: functional
Candida albicans [17] = assay: In vitro concentration causing 50% inhibition of Candida albicans with percentage of resistant strains %R = 10 (MIC > 64 ug/mL) at a range of 0.5-8 ug/mL; assay type: functional
Candida albicans [18] = assay: In vitro concentration causing 90% inhibition of Candida albicans with percentage of resistant strains %R = 10 (MIC > 64 ug/mL) at a range of 0.5-8 ug/mL; assay type: functional
Candida albicans [19] = assay: Ratio of the in vitro minimal inhibitory concentrations to that of bifonazole against Candida albicans (MIC(compound)/MIC(bifonazole)); assay type: functional
Candida albicans [20] = assay: In vitro minimal inhibitory concentration against Candida albicans with percentage of resistant strains %R = 10 (MIC > 64 ug/mL) at a range of 0.5-8 ug/mL; assay type: functional
Candida albicans [21] = assay: In vitro concentration causing 50% inhibition of Candida albicans with percentage of resistant strains %R = 45.45 (MIC > 64 ug/mL) at a range of 0.125-0.5 ug/mL; assay type: functional
Candida albicans [22] = assay: In vitro minimal inhibitory concentration against Candida albicans with percentage of resistant strains %R = 45.45 (MIC > 64 ug/mL) at a range of 0.125-0.5 ug/mL; assay type: functional
Candida albicans [23] = assay: In vitro concentration causing 90% inhibition of Candida albicans with percentage of resistant strains %R = 45.45 (MIC > 64 ug/mL) at a range of 0.125-0.5 ug/mL; assay type: functional
Candida albicans [24] = assay: In vitro concentration causing 50% inhibition of Candida albicans with percentage of resistant strains %R = 25 (MIC > 64 ug/mL) at a range of 0.062-0.25 ug/mL; assay type: functional
Candida albicans [25] = assay: In vitro concentration causing 90% inhibition of Candida albicans with percentage of resistant strains %R = 25 (MIC > 64 ug/mL) at a range of 0.062-0.25 ug/mL; assay type: functional
Candida albicans [26] = assay: In vitro minimal inhibitory concentration against Candida albicans with percentage of resistant strains %R = 25 (MIC > 64 ug/mL) at a range of 0.062-0.25 ug/mL; assay type: functional
Candida albicans [27] = assay: microbe, parasite or virus in culture
Candida albicans [28] = assay: In vitro concentration causing 50% inhibition of Candida albicans with percentage of resistant strains %R = 33.33 (MIC > 64 ug/mL) at a range of 0.062-2 ug/mL; assay type: functional
Candida albicans [29] = assay: In vitro concentration causing 90% inhibition of Candida albicans with percentage of resistant strains %R = 33.33 (MIC > 64 ug/mL) at a range of 0.062-2 ug/mL; assay type: functional

Cn1cc(-c2ccccc2Cl)c(C(c2ccc(Cl)cc2Cl)n2ccnc2)c1 (stereo not given)
Ratio (Candida albicans [1]): 0.36
MIC (Candida albicans [2]): 1.71 µg/mL (≈ 4.1 µM)
MIC90 (Candida albicans [3]): 2 µg/mL (≈ 4.8 µM)
MIC50 (Candida albicans [4]): 2 µg/mL (≈ 4.8 µM)

Clc1ccc(C(c2c[nH]cc2-c2cccc3ccccc23)n2ccnc2)c(Cl)c1 (stereo not given)
Ratio (Candida albicans [1]): 0.21
MIC90 (Candida albicans [5]): 2 µg/mL (≈ 4.78 µM)
MIC50 (Candida albicans [6]): 0.5 µg/mL (≈ 1.2 µM)
MIC (Candida albicans [7]): 1 µg/mL (≈ 2.39 µM)

Cn1cc(-c2ccc(-n3cccc3)cc2)c(C(c2ccc(Cl)cc2Cl)n2ccnc2)c1 (stereo not given)
Ratio (Candida albicans [1]): 0.62
MIC (Candida albicans [8]): 3.12 µg/mL (≈ 6.97 µM)
MIC90 (Candida albicans [9]): 4 µg/mL (≈ 8.94 µM)
MIC50 (Candida albicans [10]): 4 µg/mL (≈ 8.94 µM)

C=CCn1cc(-c2ccc(Cl)cc2Cl)c(C(c2ccc(Cl)cc2Cl)n2ccnc2)c1 (stereo not given)
Ratio (Candida albicans [1]): 0.12
MIC (Candida albicans [11]): 0.65 µg/mL (≈ 1.36 µM)
MIC50 (Candida albicans [12]): 0.25 µg/mL (≈ 0.524 µM)
MIC90 (Candida albicans [13]): 1 µg/mL (≈ 2.1 µM)

Cn1cc(-c2ccc(Cl)cc2Cl)c(C(c2ccc(Cl)cc2Cl)n2ccnc2)c1 (stereo not given)
Ratio (Candida albicans [1]): 2.9
MIC50 (Candida albicans [14]): 8 µg/mL (≈ 17.7 µM)
MIC (Candida albicans [15]): 14.6 µg/mL (≈ 32.4 µM)
MIC90 (Candida albicans [16]): 32 µg/mL (≈ 70.9 µM)

c1ccc(-c2ccc(C(c3ccccc3)n3ccnc3)cc2)cc1 (stereo not given) [BIFONAZOLE]
MIC50 (Candida albicans [17]): 2 µg/mL (≈ 6.44 µM)
MIC90 (Candida albicans [18]): 8 µg/mL (≈ 25.8 µM)
Ratio (Candida albicans [19]): 1
MIC (Candida albicans [20]): 3.5 µg/mL (≈ 11.3 µM)

OC(Cn1cncn1)(Cn1cncn1)c1ccc(F)cc1F [FLUCONAZOLE]
Ratio (Candida albicans [1]): 0.069
MIC50 (Candida albicans [21]): 0.25 µg/mL (≈ 0.816 µM)
MIC (Candida albicans [22]): 0.24 µg/mL (≈ 0.784 µM)
MIC90 (Candida albicans [23]): 0.5 µg/mL (≈ 1.63 µM)

CCC(C)n1ncn(-c2ccc(N3CCN(c4ccc(OC[C@H]5CO[C@](Cn6cncn6)(c6ccc(Cl)cc6Cl)O5)cc4)CC3)cc2)c1=O (stereo not given in full) [ITRACONAZOLE]
MIC50 (Candida albicans [24]): 0.062 µg/mL (≈ 0.0879 µM)
MIC90 (Candida albicans [25]): 0.125 µg/mL (≈ 0.177 µM)
MIC (Candida albicans [26]): 0.096 µg/mL (≈ 0.136 µM)

Clc1ccc(COC(Cn2ccnc2)c2ccc(Cl)cc2Cl)c(Cl)c1 (stereo not given) [MICONAZOLE]
Ratio (Candida albicans [1]): 0.14
MIC (Candida albicans [27]): 0.65 µg/mL (≈ 1.56 µM)
MIC50 (Candida albicans [28]): 0.062 µg/mL (≈ 0.149 µM)
MIC90 (Candida albicans [29]): 1 µg/mL (≈ 2.4 µM)
